According to ChEMBL document CHEMBL4020842, “Discovery of N1-(4-((7-Cyclopentyl-6-(dimethylcarbamoyl)-7 H-pyrrolo[2,3- d]pyrimidin-2-yl)amino)phenyl)- N8-hydroxyoctanediamide as a Novel Inhibitor Targeting Cyclin-dependent Kinase 4/9 (CDK4/9) and Histone Deacetlyase1 (HDAC1) against Malignant Cancer” (J Med Chem, 2018):
≈ marks a conversion by molar mass, not a printed value. Calls of active or inactive are those of the source. No cut-off for these calls is given here.

Assays:
[1] = AUC (0 to infinity) in Sprague-Dawley rat at 20 mg/kg, iv administered as single dose by HPLC analysis; type: ADME, organism-based; parameters: dose 20 mg/kg, route intravenous, time infinity; settings: in vivo
[2] = test system: T47D; assay: Induction of apoptosis in human T47D cells assessed as necrotic cells at 5 uM after 48 hrs by annexin V-FITC/propidium iodide staining based flow cytometry (reference value: 0.8%); type: functional
[3] = Aqueous solubility in water at 1 mg using methanesulfonic acid formulation sonicated for 24 hrs and incubated under unstirred condition for 24 hrs by HPLC method; type: physicochemical
[4] = test system: Hep 3B2; assay: Induction of apoptosis in human Hep3B cells assessed as necrotic cells at 5 uM after 48 hrs by annexin V-FITC/propidium iodide staining based flow cytometry (reference value: 4.97%); type: functional
[5] = target: T1, Cyclin-dependent kinase 5/CDK5 activator 1 (Homo sapiens) (UniProt Q00535+Q15078); assay: Inhibition of recombinant human full length N-terminal 6His-tagged CDK5/N-terminal GST-tagged p35 co-expressed in baculovirus infected sf21 cells at 1 uM using histone H1 substrate in presence of [gamma33P]ATP after 10 mins by scintillation counting method relative to control
T1 sequence (Q00535 whole entry): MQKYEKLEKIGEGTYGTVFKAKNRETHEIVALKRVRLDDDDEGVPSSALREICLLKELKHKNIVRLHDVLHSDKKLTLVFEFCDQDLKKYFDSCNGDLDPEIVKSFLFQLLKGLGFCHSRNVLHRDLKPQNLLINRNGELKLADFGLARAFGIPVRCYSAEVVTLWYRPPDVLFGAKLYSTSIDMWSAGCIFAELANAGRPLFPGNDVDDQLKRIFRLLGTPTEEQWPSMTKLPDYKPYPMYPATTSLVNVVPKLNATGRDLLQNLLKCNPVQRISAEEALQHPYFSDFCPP
T1 sequence (Q15078 99-307 partner limits assumed): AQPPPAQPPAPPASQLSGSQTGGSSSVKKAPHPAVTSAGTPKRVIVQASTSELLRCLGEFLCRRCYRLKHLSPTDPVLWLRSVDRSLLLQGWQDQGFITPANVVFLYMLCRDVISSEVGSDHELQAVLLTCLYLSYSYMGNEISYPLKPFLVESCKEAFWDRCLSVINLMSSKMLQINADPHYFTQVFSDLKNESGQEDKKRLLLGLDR

[6] = test system: HepG2; assay: Downregulation of Cyclin-D1 protein expression in human HepG2 cells after 48 hrs by Western blot method; type: functional, cell-based
Procedure, shortened: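 Treated cells were lysed and CDK4 and cyclin D1 protein levels were assessed by Western blot.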

[7] = test system: T47D; assay: Induction of apoptosis in human T47D cells assessed as early apoptotic cells at 1 uM after 48 hrs by annexin V-FITC/propidium iodide staining based flow cytometry (reference value: 7.7%); type: functional
[8] = MRT (0 to infinity) in Sprague-Dawley rat at 20 mg/kg, iv administered as single dose by HPLC analysis; type: ADME, organism-based; settings: in vivo
[9] = test system: A549; assay: Cell cycle arrest in human A549 cells assessed as decrease in S-phase at 625 nM after 24 hrs by propidium iodide staining based flow cytometry; type: functional
Procedure, shortened: (§1)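 Cells were exposed for 24 h to a range of concentrations (625 nM, 2.5 and 10 µM), with DMSO vehicle as control. They were then stained with propidium iodide and analysed by flow cytometry to obtain the percentages of cells in G0/G1, S and G2 phases.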

[10] = test system: NCI-H1299; assay: Cytotoxicity against human NCI-H1299 cells assessed as reduction in cell viability after 72 hrs by CCK8 assay; type: functional, cell-based; settings: NCI-H1299, 72 h
[11] = Clearance in Sprague-Dawley rat at 20 mg/kg, po administered as single dose by HPLC analysis; type: ADME, organism-based; settings: in vivo
[12] = test system: A549; assay: Induction of apoptosis in human A549 cells assessed as live cells at 5 uM after 48 hrs by annexin V-FITC/propidium iodide staining based flow cytometry (reference value: 92.7%); type: functional
[13] = test system: Hep 3B2; assay: Induction of apoptosis in human Hep3B cells assessed as live cells at 10 uM after 48 hrs by annexin V-FITC/propidium iodide staining based flow cytometry (reference value: 97.9%); type: functional
[14] = test system: T47D; assay: Induction of apoptosis in human T47D cells after 48 hrs by annexin V-FITC/propidium iodide staining based flow cytometry; type: functional, cell-based
[15] = target: CDK4/CDK9 (Homo sapiens) (UniProt P11802+P50750); assay: Inhibition of CDK4/CDK9 in human T47D cells assessed as reduction in Rb phosphorylation at Ser807/811 residues at 1 uM after 48 hrs by Western blot method; type: cell-based
Chain of CDK4/CDK9 (Homo sapiens) (P11802 whole entry, looked up): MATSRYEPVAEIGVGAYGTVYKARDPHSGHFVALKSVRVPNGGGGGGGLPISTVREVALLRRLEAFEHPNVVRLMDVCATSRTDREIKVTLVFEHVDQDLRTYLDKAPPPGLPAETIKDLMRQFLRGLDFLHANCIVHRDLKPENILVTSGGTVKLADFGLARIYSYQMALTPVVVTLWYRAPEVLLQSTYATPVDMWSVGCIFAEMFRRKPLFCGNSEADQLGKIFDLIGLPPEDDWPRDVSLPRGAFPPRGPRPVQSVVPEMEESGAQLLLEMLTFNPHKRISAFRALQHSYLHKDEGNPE
Chain of CDK4/CDK9 (Homo sapiens) (P50750 whole entry, looked up): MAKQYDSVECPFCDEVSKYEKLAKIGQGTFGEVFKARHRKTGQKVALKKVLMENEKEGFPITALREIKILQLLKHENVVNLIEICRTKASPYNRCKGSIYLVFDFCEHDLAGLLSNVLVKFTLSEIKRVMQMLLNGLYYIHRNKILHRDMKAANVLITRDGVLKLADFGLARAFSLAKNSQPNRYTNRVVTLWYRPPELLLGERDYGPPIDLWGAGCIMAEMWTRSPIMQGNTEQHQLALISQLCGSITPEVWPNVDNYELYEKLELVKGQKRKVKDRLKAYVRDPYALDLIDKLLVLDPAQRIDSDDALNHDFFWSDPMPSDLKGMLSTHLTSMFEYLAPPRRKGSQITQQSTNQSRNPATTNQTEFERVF

[16] = test system: NCI-H460; assay: Induction of apoptosis in human NCI-H460 cells assessed as necrotic cells at 1 uM after 48 hrs by annexin V-FITC/propidium iodide staining based flow cytometry (reference value: 1.34%); type: functional
[17] = target: Calcium/calmodulin-dependent protein kinase kinase 2 (Homo sapiens, UniProt Q96RR4); assay: Inhibition of recombinant human full length C-terminal 6His-tagged CaMKK2 expressed in baculovirus infected sf21 cells
Chain of Calcium/calmodulin-dependent protein kinase kinase 2 (Q96RR4 whole entry): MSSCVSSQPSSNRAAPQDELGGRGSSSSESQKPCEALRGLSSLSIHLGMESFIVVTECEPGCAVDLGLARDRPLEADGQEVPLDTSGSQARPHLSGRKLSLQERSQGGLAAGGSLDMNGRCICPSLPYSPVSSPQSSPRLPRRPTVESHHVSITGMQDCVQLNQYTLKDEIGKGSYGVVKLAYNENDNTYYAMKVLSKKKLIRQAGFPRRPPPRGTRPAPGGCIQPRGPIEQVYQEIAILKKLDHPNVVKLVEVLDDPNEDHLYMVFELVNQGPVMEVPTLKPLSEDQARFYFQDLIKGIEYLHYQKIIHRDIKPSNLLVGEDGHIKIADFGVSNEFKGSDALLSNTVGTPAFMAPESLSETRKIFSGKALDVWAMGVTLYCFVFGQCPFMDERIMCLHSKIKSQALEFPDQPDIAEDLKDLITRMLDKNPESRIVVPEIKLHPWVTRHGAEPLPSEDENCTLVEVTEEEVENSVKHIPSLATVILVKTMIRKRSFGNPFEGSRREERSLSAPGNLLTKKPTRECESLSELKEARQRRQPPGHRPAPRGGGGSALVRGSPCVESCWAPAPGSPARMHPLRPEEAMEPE

[18] = test system: Mus musculus; assay: Toxicity in Balb/c mouse assessed as weight loss at 45 to 130 mg/kg, ip for 16 consecutive days; type: organism-based; settings: in vivo
[19] = target: T1, Cyclin-dependent kinase 5/CDK5 activator 1 (Homo sapiens); assay: Inhibition of recombinant human full length N-terminal 6His-tagged CDK5/N-terminal GST-tagged p25 co-expressed in baculovirus infected sf21 cells at 1 uM using histone H1 substrate in presence of [gamma33P]ATP after 10 mins by scintillation counting method relative to control
[20] = Aqueous solubility in water at 1 mg using acid formulation sonicated for 24 hrs and incubated under unstirred condition for 24 hrs by HPLC method; type: physicochemical
[21] = test system: Hep 3B2; assay: Induction of apoptosis in human Hep3B cells assessed as early apoptotic cells at 5 uM after 48 hrs by annexin V-FITC/propidium iodide staining based flow cytometry (reference value: 1.91%); type: functional
[22] = test system: A549; assay: Induction of apoptosis in human A549 cells assessed as late apoptotic cells at 5 uM after 48 hrs by annexin V-FITC/propidium iodide staining based flow cytometry (reference value: 0.88%); type: functional
[23] = test system: 4T1; assay: Cytotoxicity against mouse 4T1 cells assessed as reduction in cell viability after 72 hrs by CCK8 assay; type: functional, cell-based; settings: 4T1, 72 h
[24] = test system: 4T1; assay: Antitumor activity against mouse Fluc-labeled 4T1 cells implanted in Balb/c mouse assessed as tumor growth inhibition at 130 mg/kg, po administered daily via gavage for 18 days by bioluminescence assay relative to control; type: functional; settings: 4T1, po, 432 h, read-out: TGI
[25] = test system: HepG2; assay: Induction of apoptosis in human HepG2 cells assessed as early apoptotic cells at 5 uM after 48 hrs by annexin V-FITC/propidium iodide staining based flow cytometry (reference value: 0.3%); type: functional
[26] = target: High affinity nerve growth factor receptor (Homo sapiens, UniProt P04629); assay: Inhibition of recombinant human N-terminal His6-tagged TrkA (440-end residues) expressed in baculovirus infected sf21 cells
Chain of High affinity nerve growth factor receptor (P04629 whole entry): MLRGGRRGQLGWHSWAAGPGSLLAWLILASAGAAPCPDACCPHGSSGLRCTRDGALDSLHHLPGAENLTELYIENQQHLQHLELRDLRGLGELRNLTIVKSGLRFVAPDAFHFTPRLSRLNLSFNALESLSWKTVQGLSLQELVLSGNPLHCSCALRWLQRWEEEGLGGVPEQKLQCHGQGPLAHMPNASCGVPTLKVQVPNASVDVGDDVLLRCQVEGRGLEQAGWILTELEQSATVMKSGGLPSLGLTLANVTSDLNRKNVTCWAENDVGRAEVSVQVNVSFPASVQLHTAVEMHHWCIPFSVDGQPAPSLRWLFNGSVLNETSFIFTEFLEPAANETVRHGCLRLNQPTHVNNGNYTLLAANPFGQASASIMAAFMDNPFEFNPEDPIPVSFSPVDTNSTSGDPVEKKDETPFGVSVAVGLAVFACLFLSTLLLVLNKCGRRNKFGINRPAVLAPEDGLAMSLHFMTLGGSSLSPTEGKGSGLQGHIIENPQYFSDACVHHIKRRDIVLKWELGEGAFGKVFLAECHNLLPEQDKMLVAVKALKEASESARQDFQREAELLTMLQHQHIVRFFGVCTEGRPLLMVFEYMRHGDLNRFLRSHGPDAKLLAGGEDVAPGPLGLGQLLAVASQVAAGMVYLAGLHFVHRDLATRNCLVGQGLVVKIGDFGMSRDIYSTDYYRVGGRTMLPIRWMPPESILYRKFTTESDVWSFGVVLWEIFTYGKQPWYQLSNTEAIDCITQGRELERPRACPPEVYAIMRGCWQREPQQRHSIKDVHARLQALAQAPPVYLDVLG

[27] = test system: 4T1; assay: Antitumor activity against mouse Fluc-labeled 4T1 cells implanted in Balb/c mouse assessed as reduction in tumor weight at 130 mg/kg, ip administered daily for 18 days measured after 8 to 25 days; type: functional, organism-based
Procedure, shortened: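 Luciferase (Fluc) reporter introduced into 4T1 cells by lentiviral transduction. Cells implanted orthotopically into mammary fat pads of female BALB/c mice aged 6–8 weeks. Once tumours averaged 100 mm3, dosing was daily by IP injection. Bioluminescence imaging was done at days 8 and 25 to reflect viable tumour cell number. Tumour weight was recorded at study end.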

[28] = test system: HepG2; assay: Cell cycle arrest in human HepG2 cells assessed as decrease in S-phase at 625 nM after 24 hrs by propidium iodide staining based flow cytometry; type: functional; procedure, shortened: as §1
[29] = target: Histone deacetylase 1 (Homo sapiens, UniProt Q13547); assay: Inhibition of HDAC1 in human A549 cells assessed as increase in acetylated-histone H3 level at 1 to 5 uM after 48 hrs by Western blot method; type: cell-based
Chain of Histone deacetylase 1 (Q13547 whole entry): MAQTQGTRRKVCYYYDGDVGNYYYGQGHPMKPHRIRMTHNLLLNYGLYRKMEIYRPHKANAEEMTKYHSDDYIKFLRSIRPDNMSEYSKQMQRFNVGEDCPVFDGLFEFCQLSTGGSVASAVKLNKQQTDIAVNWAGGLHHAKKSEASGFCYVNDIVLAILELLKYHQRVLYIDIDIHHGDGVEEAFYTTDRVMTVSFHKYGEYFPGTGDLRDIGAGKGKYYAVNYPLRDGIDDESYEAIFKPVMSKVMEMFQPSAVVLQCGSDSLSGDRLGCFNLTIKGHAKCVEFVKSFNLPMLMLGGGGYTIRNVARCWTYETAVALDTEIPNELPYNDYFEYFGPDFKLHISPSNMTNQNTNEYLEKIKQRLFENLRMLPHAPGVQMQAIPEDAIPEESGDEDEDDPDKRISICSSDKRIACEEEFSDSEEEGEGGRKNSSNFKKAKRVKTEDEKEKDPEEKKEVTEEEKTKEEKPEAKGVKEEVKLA

[30] = target: Aurora-C/INCENP (Homo sapiens, UniProt Q9NQS7+Q9UQB9); assay: Inhibition of recombinant human N-terminal His6-tagged Aurora-C (35-end residues)/N-terminal GST-tagged INCENP (821-end residues) expressed in baculovirus infected sf21 cells using AKRRRLSSLRA substrate in presence of [gamma33P]ATP after 10 mins by scintillation counting method
Chain of Aurora-C/INCENP (Q9UQB9 whole entry): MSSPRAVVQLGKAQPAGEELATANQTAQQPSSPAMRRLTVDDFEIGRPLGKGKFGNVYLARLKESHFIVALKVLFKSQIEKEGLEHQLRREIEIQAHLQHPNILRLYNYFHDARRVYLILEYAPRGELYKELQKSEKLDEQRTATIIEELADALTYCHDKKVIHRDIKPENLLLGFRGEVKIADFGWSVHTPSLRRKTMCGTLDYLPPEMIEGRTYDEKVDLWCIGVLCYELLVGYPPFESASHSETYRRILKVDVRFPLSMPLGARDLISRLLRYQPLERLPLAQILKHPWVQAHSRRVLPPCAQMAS
Chain of Aurora-C/INCENP (Q9NQS7 whole entry): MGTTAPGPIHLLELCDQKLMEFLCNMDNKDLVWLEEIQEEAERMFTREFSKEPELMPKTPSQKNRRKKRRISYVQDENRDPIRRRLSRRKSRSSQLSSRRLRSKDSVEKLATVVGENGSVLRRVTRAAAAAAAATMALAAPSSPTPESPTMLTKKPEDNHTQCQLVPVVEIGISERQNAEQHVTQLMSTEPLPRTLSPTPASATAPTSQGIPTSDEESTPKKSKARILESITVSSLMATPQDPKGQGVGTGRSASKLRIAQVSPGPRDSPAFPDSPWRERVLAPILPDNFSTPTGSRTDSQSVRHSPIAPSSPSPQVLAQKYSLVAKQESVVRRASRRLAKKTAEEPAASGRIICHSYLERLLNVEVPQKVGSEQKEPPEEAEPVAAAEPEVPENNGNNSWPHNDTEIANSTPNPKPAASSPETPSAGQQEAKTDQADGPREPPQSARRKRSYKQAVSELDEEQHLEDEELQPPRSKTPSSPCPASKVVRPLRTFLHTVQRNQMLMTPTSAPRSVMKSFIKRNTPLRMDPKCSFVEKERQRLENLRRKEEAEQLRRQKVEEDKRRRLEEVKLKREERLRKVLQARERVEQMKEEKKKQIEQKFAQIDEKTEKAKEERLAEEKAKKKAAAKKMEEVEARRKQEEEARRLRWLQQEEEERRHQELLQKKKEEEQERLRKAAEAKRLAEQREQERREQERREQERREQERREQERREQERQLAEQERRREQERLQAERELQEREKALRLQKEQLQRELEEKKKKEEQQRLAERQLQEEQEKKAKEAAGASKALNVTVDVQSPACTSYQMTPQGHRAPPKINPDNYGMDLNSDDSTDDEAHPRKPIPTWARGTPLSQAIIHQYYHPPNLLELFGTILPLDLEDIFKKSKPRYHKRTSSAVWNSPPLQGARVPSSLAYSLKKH

[31] = test system: HepG2; assay: Cell cycle arrest in human HepG2 cells assessed as accumulation at G0/G1 phase at 625 nM after 24 hrs by propidium iodide staining based flow cytometry; type: functional; procedure, shortened: as §1

CN(C)C(=O)c1cc2cnc(Nc3ccc(NC(=O)CCCCCCC(=O)NO)cc3)nc2n1C1CCCC1
AUC(0-inf) [1]: 6160 ng·h/mL | Activity [2]: 0.82% | solubility at 24 h [3]: 526 µg/mL (≈ 982 µM) | Activity [4]: 2.08% | inhibition [5]: 72% | Activity [6]: Dose-dependent effect | Activity [7]: 4.5% | MRT inf [8]: 14.1 h | Activity [9]: Active | IC50 [10]: 1.87 µM | CL/F [11]: 344 mL/min/kg | Activity [12]: 80.5% | Activity [13]: 72.8% | Activity [14]: Dose-dependent effect | inhibition [15]: Active | Activity [16]: 1.25% | IC50 [17]: 0.053 µM | Activity [18]: Non-Toxic | inhibition [19]: 78% | solubility [20]: Insoluble | Activity [21]: 6.52% | Activity [22]: 13% | IC50 [23]: 1.11 µM | inhibition in vivo at 130 mg/kg [24]: 79.3% | Activity [25]: 7.31% | IC50 [26]: 0.031 µM | Activity [27]: Active | Activity [28]: Active | inhibition [29]: Active | IC50 [30]: 0.022 µM | Activity [31]: Active
